Results published in ChEMBL document CHEMBL1132904, “'Double-Drugs'--a new class of prodrug form of an HIV protease inhibitor conjugated with a reverse transcriptase inhibitor by a spontaneously cleavable linker” (Bioorg Med Chem Lett, 2000).
pEC50: −log10 of the molar value. ≈ marks a conversion by molar mass, not a printed value. Calls of active or inactive are those of the source. The calls are words filed in the database; no cut-off is given here.

What was measured:
MOLT-4 = experiment: Compound was evaluated for anti-HIV activity against HIV-1Lal inoculated with Molt-4 cells; assay type: functional, cell-based; conditions: Homo sapiens
In short: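 HIV-1 LAI (100 TCID50) was inoculated together with 4-fold serial dilutions of compound onto Molt-4 cells at 5000 cells/well. Cultures were kept 7 days. Surviving cells were quantified by WST-8 assay, and EC50 was calculated from the ratios of surviving cells.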

[1] = system: Human immunodeficiency virus 1; experiment: Relative potency of compound to that of AZT was determined
[2] = molecular target: Human immunodeficiency virus type 1 protease (Human immunodeficiency virus 1) (UniProt Q72874); experiment: Compound was evaluated for the percentage inhibition of HIV protease at 5 uM
[3] = Water solubility by RP-HPLC; assay type: ADME
In short: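 Aliquots of compound solutions were injected onto HPLC. Dissolved concentration was determined by comparison of peak area.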

[4] = molecular target: Human immunodeficiency virus type 1 protease (Human immunodeficiency virus 1, UniProt Q72874); experiment: Inhibitory activity against HIV-1 IIIB/CEM-SS protease
[5] = molecular target: Human immunodeficiency virus type 1 protease (Human immunodeficiency virus 1) (UniProt Q72874); experiment: Inhibitory activity against HIV protease; Active
[6] = Therapeutic index was determined; conditions: read-out: Therapeutic index

Row | SMILES | pEC50 (MOLT-4) | Activity [5] | also measured
1 | Cc1cn([C@H]2C[C@H](N=[N+]=[N-])[C@@H](CO)O2)c(=O)[nH]c1=O [ZIDOVUDINE] | 8.21 |  | 
2 | Cc1cccc(C)c1OCC(=O)N[C@@H](Cc1ccccc1)[C@H](OC(=O)CCC(=O)NCCC(=O)OCC1OC(n2cc(C)c(=O)[nH]c2=O)CC1N=[N+]=[N-])C(=O)N1CSC(C)(C)[C@H]1C(=O)NC(C)(C)C (stereo partly drawn) [KNI-1046] | 9.00 |  | Relative potency [1]: 6.2; inhibition [2]: 7%; solubility [3]: 373 µg/mL (≈ 382 µM)
3 | Cc1cccc(C)c1OCC(=O)N[C@@H](Cc1ccccc1)[C@H](OC(=O)CCC(=O)OCC1OC(n2cc(C)c(=O)[nH]c2=O)CC1N=[N+]=[N-])C(=O)N1CSC(C)(C)[C@H]1C(=O)NC(C)(C)C (stereo partly drawn) |  |  | pEC50 [4]: 6.72
4 | Cc1cccc(C)c1OCC(=O)N[C@@H](Cc1ccccc1)[C@H](OC(=O)CCCC(=O)NCCC(=O)OCC1OC(n2cc(C)c(=O)[nH]c2=O)CC1N=[N+]=[N-])C(=O)N1CSC(C)(C)[C@H]1C(=O)NC(C)(C)C (stereo partly drawn) | 8.47 |  | Relative potency [1]: 1.8; inhibition [2]: 12%; solubility [3]: 235 µg/mL (≈ 237 µM)
5 | Cc1cn(C2CC(N=[N+]=[N-])C(COC(=O)CN)O2)c(=O)[nH]c1=O (stereo not drawn) |  | Active | 
6 | Cc1cccc(C)c1OCC(=O)N[C@@H](Cc1ccccc1)[C@H](OC(=O)CCCC(=O)NCC(=O)OCC1OC(n2cc(C)c(=O)[nH]c2=O)CC1N=[N+]=[N-])C(=O)N1CSC(C)(C)[C@H]1C(=O)NC(C)(C)C (stereo partly drawn) [KNI-1039] | 10.00 |  | Relative potency [1]: 62; inhibition [2]: 55%; selectivity ratio [6]: > 2000; solubility [3]: 371 µg/mL (≈ 380 µM)
7 | Cc1cn(C2CC(N=[N+]=[N-])C(COC(=O)CCN)O2)c(=O)[nH]c1=O (stereo not drawn) |  | Active | 

The next lines start with results.

Row | pEC50 (MOLT-4) | Activity [5] | SMILES | also measured
8 |  | Active | Cc1cn(C2CC(N=[N+]=[N-])C(COC(=O)C(C)(C)CC(=O)N[C@H](Cc3ccccc3)[C@@H](O)C(=O)N3CSC(C)(C)[C@H]3C(=O)NC(C)(C)C)O2)c(=O)[nH]c1=O (stereo partly drawn) | 
9 | 7.04 |  | Cc1cccc(C)c1OCC(=O)N[C@@H](Cc1ccccc1)[C@H](O)C(=O)N1CSC(C)(C)[C@H]1C(=O)NC(C)(C)C | 
10 |  | Active | Cc1cccc(C)c1OCC(=O)N[C@@H](Cc1ccccc1)[C@H](OC(=O)CCCC(=O)O)C(=O)N1CSC(C)(C)[C@H]1C(=O)NC(C)(C)C | 
11 | 8.28 |  | Cc1cccc(C)c1OCC(=O)N[C@@H](Cc1ccccc1)[C@H](OC(=O)CCC(=O)NCC(=O)OCC1OC(n2cc(C)c(=O)[nH]c2=O)CC1N=[N+]=[N-])C(=O)N1CSC(C)(C)[C@H]1C(=O)NC(C)(C)C (stereo partly drawn) [KNI-1038] | Relative potency [1]: 1.2; inhibition [2]: 37%; solubility [3]: 290 µg/mL (≈ 301 µM)
12 |  | Active | Cc1ccccc1CNC(=O)[C@H]1N(C(=O)[C@@H](O)[C@H](Cc2ccccc2)NC(=O)CC(C)(C)C(=O)O)CSC1(C)C | 
13 |  | Active | CC(C)(C)NC(=O)[C@H]1N(C(=O)[C@@H](O)[C@H](Cc2ccccc2)NC(=O)CC(C)(C)C(=O)O)CSC1(C)C | 
14 |  | Active | Cc1cccc(C)c1OCC(=O)N[C@@H](Cc1ccccc1)[C@H](OC(=O)CCC(=O)O)C(=O)N1CSC(C)(C)[C@H]1C(=O)NC(C)(C)C | 
15 |  | Active | Cc1ccccc1CNC(=O)[C@H]1N(C(=O)[C@H](O)[C@@H](Cc2ccccc2)NC(=O)CC(C)(C)C(=O)OCC2OC(n3cc(C)c(=O)[nH]c3=O)CC2N=[N+]=[N-])CSC1(C)C (stereo partly drawn) | 
